Assay results published in ChEMBL document CHEMBL3877303 (J Med Chem, 2017).
The source made the active and inactive calls. The rule behind the calls is not given here.

Assays:
[1] = Cell cycle arrest in human GISTT1 cells assessed as accumulation at G0/G1 phase at 1 uM after 24 hrs by propidium iodide/RNase staining based flow cytometry; format: functional
Summary of the method: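 Cells were exposed to serially diluted compound, then fixed in cold 70% ethanol overnight at -20 °C. They were stained with PI/RNase buffer for DNA-content cell-cycle analysis.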

[2] = biological target: T1, Mast/stem cell growth factor receptor Kit (Homo sapiens, UniProt P10721); conditions: GISTT1, 1 uM
T1 sequence (P10721 whole entry): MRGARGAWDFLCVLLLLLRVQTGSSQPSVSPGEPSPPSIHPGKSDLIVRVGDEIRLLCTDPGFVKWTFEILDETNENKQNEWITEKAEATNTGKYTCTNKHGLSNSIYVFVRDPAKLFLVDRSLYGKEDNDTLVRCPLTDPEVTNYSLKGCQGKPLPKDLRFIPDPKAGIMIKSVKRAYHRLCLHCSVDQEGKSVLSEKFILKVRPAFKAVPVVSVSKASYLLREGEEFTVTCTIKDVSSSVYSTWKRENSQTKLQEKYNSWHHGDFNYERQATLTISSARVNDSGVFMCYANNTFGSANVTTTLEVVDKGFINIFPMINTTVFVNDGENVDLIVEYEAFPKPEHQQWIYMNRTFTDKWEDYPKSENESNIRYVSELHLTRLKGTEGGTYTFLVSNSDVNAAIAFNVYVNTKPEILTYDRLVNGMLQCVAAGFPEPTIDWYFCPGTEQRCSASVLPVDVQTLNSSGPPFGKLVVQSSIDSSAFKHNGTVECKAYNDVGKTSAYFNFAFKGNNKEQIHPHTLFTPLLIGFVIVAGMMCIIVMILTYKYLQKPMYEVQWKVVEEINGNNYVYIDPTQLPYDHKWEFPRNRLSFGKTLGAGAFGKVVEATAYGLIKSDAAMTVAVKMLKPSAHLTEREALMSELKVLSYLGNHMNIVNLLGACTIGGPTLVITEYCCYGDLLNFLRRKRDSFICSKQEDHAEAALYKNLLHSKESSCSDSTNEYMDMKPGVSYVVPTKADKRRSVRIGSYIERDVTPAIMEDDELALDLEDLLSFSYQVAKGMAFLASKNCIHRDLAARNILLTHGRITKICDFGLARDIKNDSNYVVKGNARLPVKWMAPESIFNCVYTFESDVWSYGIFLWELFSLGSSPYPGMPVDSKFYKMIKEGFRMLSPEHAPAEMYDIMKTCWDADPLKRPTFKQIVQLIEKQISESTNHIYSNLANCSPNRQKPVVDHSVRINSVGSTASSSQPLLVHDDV

[3] = biological target: T1, Mast/stem cell growth factor receptor Kit; conditions: 1 uM
[4] = biological target: Platelet-derived growth factor receptor alpha (Homo sapiens) (UniProt P16234); assay: Inhibition of Tel-fused PDGFR-alpha (unknown origin) expressed in BAF3 cells assessed as growth inhibition measured after 72 hrs by CellTiter-Glo or CCK8 assay; format: cell-based
Platelet-derived growth factor receptor alpha (Homo sapiens), sequence (P16234 whole entry, the tested form may be a part): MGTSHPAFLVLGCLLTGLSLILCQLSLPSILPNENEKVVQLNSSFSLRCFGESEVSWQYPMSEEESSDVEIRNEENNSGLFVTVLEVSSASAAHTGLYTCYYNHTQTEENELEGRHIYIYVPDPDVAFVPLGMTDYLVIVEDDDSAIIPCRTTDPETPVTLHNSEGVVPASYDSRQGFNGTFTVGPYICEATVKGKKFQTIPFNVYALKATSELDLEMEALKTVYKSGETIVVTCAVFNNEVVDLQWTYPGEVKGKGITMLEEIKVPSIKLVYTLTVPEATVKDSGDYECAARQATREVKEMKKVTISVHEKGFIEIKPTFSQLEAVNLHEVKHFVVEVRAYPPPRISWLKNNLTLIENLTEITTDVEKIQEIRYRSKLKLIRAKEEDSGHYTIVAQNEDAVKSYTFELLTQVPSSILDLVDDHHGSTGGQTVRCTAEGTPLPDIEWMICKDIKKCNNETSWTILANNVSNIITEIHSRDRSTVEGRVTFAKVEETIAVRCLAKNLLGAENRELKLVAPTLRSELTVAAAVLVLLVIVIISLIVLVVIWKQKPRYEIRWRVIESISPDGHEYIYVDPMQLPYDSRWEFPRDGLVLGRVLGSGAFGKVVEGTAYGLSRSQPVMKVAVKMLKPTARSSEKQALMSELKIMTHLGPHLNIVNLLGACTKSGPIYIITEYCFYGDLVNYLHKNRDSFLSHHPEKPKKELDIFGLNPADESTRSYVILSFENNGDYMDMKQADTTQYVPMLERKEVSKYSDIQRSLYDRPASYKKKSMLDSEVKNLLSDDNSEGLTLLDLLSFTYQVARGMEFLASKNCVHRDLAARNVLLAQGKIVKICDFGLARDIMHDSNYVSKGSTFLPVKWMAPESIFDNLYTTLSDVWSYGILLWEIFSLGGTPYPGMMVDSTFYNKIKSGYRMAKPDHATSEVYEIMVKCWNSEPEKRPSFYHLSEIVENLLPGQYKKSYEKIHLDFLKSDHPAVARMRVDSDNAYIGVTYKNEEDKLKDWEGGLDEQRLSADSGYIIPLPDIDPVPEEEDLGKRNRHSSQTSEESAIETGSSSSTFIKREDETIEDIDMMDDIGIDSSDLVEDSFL
Summary of the method: (§1)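 BaF3 lines were made by retroviral transduction with kinase-fusion MSCV vectors packaged in HEK293T cells. Cells were selected with puromycin for 48 h, then selected again without IL-3 so growth depends on the introduced kinase. […] They were seeded at 1 to 2.5×10^4 cells/mL with compound dilutions and incubated 72 h. Viability was read by CellTiter-Glo luminescence or CCK-8 absorbance (450/655 nm), normalized to DMSO control; GI50 was curve-fitted from triplicate tests.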

[5] = system: Mast/stem cell growth factor receptor Kit (Homo sapiens), P10721 [V559D,V654A]; assay: Inhibition of Tel-fused c-KIT V559D/V654A double mutant (unknown origin) expressed in BAF3 cells assessed as growth inhibition measured after 72 hrs by CellTiter-Glo or CCK8 assay; format: cell-based; summary of the method: as §1
Mast/stem cell growth factor receptor Kit (Homo sapiens), P10721 [V559D,V654A], sequence (P10721 whole entry V559D/V654A, the tested form may be a part): as the sequence (P10721 whole entry) above, with V559D, V654A counted along it

[6] = system: Mast/stem cell growth factor receptor Kit (Homo sapiens), P10721 [N822K]; assay: Inhibition of Tel-fused c-KIT N822K mutant (unknown origin) expressed in BAF3 cells assessed as growth inhibition measured after 72 hrs by CellTiter-Glo or CCK8 assay; format: cell-based; summary of the method: as §1
Mast/stem cell growth factor receptor Kit (Homo sapiens), P10721 [N822K], sequence (P10721 whole entry N822K, the tested form may be a part): as the sequence (P10721 whole entry) above, with N822K counted along it

[7] = system: Mast/stem cell growth factor receptor Kit (Homo sapiens), P10721 [D816V]; assay: Inhibition of Tel-fused c-KIT D816V mutant (unknown origin) expressed in BAF3 cells assessed as growth inhibition measured after 72 hrs by CellTiter-Glo or CCK8 assay; format: cell-based; summary of the method: as §1
Mast/stem cell growth factor receptor Kit (Homo sapiens), P10721 [D816V], sequence (P10721 whole entry D816V, the tested form may be a part): as the sequence (P10721 whole entry) above, with D816V counted along it

[8] = biological target: BCR/ABL p210 fusion protein (Homo sapiens, UniProt A1Z199); assay: Inhibition of BCR/ABL p210 fusion protein mediated signaling pathways assessed as reduction in ERK phosphorylation at T202/Y204 in human K562 cells at 0.01 to 3 uM measured after 2 hrs by immunoblotting; format: cell-based
BCR/ABL p210 fusion protein, sequence (A1Z199 1-97): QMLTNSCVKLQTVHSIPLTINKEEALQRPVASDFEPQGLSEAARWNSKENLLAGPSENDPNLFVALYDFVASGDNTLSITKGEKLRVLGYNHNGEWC
Summary of the method: (§2)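 After an ice-cold PBS wash, cells were lysed in RIPA buffer (50 mM Tris pH 8.0) with protease and phosphatase inhibitors, and protein was quantified by BCA. Lysates were run on SDS-PAGE, transferred to PVDF and blocked in 5% milk/TBST. Phospho- and total proteins were probed by immunoblot with ECL detection; β-actin served as loading control.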

[9] = Cmax in Sprague-Dawley rat at 1 mg/kg, iv; format: ADME, organism-based; design: dose 1 mg/kg, route intravenous; conditions: in vivo
Summary of the method: (§3)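 Male Sprague-Dawley rats aged six to eight weeks were fasted overnight and then dosed iv or orally. Blood (~0.2 mL) was drawn from the jugular vein into heparin and kept on ice. Sampling was at 1 min to 8 h for iv and 5 min to 24 h for oral. Plasma was separated by centrifugation at 2-8 °C and stored at -80 °C until analysis.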

[10] = Half life in Sprague-Dawley rat at 1 mg/kg, iv; format: ADME, organism-based; conditions: in vivo; summary of the method: as §3
[11] = AUC (0 to infinity) in Sprague-Dawley rat at 10 mg/kg, po; format: ADME, organism-based; design: dose 10 mg/kg, time infinity, route oral; conditions: in vivo; summary of the method: as §3
[12] = Cmax in Sprague-Dawley rat at 10 mg/kg, po; format: ADME, organism-based; design: dose 10 mg/kg, route oral; conditions: in vivo; summary of the method: as §3
[13] = biological target: T1, Mast/stem cell growth factor receptor Kit; assay: Inhibition of c-KIT mediated signaling pathways assessed as reduction in AKT phosphorylation at S473 in human GIST882 cells at 0.03 to 10 uM measured after 2 hrs by immunoblotting; format: cell-based; summary of the method: as §2
[14] = system: Mus musculus; assay: Toxicity in nu/nu mouse xenografted with human K562 cells assessed as change in body weight at 25 to 100 mg/kg/day administered via oral gavage measured after 28 days; format: organism-based; conditions: in vivo, 672 h
Summary of the method: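 Female nu/nu mice given 10 million K562 cells in PBS/Matrigel (1:1) subcutaneously into the right flank. Once tumors reached 200 to 400 mm³, mice were randomized into groups of 4 or 5 and dosed daily by oral gavage in 0.5% methylcellulose/0.4% Tween80 in water, or vehicle, for 28 days. Body weight measured and expressed relative to initial; mean ± SEM.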

[15] = biological target: Serine/threonine-protein kinase 10 (Homo sapiens) (UniProt O94804); assay: Inhibition of LOK (unknown origin) assessed as residual activity at 1 uM by KINOMEscan binding assay relative to control
Serine/threonine-protein kinase 10 (Homo sapiens), sequence (O94804 whole entry, looked up, the tested form may be a part): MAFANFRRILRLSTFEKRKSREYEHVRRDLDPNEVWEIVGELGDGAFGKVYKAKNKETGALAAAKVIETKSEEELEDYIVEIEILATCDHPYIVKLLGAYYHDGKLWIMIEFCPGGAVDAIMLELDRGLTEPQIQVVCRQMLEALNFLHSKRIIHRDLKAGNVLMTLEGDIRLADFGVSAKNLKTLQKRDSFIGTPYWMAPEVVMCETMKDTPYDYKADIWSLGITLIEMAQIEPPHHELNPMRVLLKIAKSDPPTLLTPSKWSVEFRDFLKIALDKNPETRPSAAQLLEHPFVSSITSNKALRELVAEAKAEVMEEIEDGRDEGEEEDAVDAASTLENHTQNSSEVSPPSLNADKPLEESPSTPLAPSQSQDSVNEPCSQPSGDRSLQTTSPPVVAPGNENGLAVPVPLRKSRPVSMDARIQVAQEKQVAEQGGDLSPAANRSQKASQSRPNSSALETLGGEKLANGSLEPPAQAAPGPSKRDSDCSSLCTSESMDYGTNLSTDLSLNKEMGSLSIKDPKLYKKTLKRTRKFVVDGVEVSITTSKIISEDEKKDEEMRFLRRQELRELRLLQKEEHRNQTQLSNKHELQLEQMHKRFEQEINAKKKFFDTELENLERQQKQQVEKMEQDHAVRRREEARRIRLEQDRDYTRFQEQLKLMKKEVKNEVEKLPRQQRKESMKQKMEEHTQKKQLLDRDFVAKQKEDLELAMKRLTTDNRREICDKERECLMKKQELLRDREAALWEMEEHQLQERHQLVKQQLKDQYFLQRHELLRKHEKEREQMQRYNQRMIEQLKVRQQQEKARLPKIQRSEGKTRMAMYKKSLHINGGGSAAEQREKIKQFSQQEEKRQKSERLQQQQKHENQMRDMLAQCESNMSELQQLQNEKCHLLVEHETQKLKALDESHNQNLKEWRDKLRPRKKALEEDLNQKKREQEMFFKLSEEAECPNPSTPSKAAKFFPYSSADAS

[16] = biological target: T2, Discoidin domain-containing receptor 2 (Homo sapiens) (UniProt Q16832); assay: Inhibition of recombinant His-tagged human DDR2 cytoplasmic domain expressed in baculovirus expression system assessed as residual activity at 1 uM by KINOMEscan binding assay relative to control
T2 sequence (whole entry): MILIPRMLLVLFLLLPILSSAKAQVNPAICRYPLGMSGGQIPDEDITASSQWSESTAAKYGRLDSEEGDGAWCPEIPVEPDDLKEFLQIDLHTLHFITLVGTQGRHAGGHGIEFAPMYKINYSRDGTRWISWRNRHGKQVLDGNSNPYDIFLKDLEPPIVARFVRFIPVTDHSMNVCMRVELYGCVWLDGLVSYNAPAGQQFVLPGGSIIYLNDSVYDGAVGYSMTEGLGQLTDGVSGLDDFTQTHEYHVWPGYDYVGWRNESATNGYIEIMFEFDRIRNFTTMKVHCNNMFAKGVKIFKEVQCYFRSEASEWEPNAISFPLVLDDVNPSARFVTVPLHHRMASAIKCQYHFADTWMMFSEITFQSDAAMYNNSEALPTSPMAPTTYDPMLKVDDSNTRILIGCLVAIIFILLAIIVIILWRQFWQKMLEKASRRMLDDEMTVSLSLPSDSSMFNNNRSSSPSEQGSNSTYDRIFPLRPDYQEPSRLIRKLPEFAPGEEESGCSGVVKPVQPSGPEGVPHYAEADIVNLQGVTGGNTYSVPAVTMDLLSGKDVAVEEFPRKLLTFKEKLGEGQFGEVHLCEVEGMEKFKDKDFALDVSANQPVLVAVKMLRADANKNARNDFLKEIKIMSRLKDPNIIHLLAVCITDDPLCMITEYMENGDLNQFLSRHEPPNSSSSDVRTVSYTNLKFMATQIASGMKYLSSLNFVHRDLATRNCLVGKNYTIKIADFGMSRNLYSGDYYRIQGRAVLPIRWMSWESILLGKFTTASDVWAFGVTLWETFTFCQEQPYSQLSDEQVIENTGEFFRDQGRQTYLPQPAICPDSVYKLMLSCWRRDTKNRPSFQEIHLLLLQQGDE

Row | inhibition [2] | inhibition [3] | GI50 [4] | GI50 [5] | GI50 [6] | GI50 [7] | inhibition [8] | Cmax [9] | half-life [10] | AUC(0-inf) [11] | Cmax [12] | inhibition [13] | Activity [15] | Activity [16] | Structure (SMILES) | Activity [1] | Activity [14]
1 | Active | Active |  |  |  |  |  |  |  |  |  |  |  |  | Cc1ccc(NC(=O)c2ccc(CN3CCN(C)CC3)cc2)cc1Nc1nccc(-c2cccnc2)n1 [IMATINIB] | Active | 
2 |  |  | 12 nM | 2870 nM | 124 nM | 5060 nM | Active | 825 ng/mL | 2.47 h | 2430 ng·h/mL | 223 ng/mL | Active | 0.6% | 0.65% | Cc1ccc(C(=O)N2CCC(Oc3cc(NC(=O)c4ccc(CN5CCN(C)CC5)c(C(F)(F)F)c4)ccc3C)CC2)cn1 |  | Non-Toxic
